Results from different studies.
Each line is one published result; the experiments were not run side by side.
PTGS1: Prostaglandin G/H synthase 1 (PTGS1, Ovis aries, UniProt P05979)
MAP2K2: Dual specificity mitogen-activated protein kinase kinase 2 (MAP2K2, Homo sapiens, UniProt P36507)
rep main protease: Replicase polyprotein 1ab, main protease (rep, Porcine epidemic diarrhea virus, UniProt P0C6Y4)
rep papain-like protease: Replicase polyprotein 1ab, papain-like protease (rep, Porcine epidemic diarrhea virus, UniProt P0C6Y4)
ALDH3A1: Aldehyde dehydrogenase, dimeric NADP-preferring (ALDH3A1, Homo sapiens, UniProt P30838)
IPMK: Inositol polyphosphate multikinase (IPMK, Homo sapiens, UniProt Q8NFU5)

Structure (SMILES) | target | assay | IC50
Cc1ccc(S(=O)(=O)NNc2ccc([N+](=O)[O-])cc2[N+](=O)[O-])cc1 | PTGS1 | enzyme activity, inhibitor | 194 µM
CC#CC(=O)N1CC[C@@H](n2c(=O)n(-c3ccc(Oc4ccccc4)cc3)c3c(N)ncnc32)C1 | MAP2K2 | enzyme activity, inhibitor | > 5 µM
NS(=O)(=O)c1ccc(-n2nc(C(=O)NN=Cc3cccnc3)cc2-c2ccccc2)cc1 | PTGS1 | enzyme activity, inhibitor | 8.94 µM
O=C(NCc1cc(O)c(O)c(Br)c1)c1nccs1 | rep main protease | enzyme activity, inhibitor, FRET | 2.52 µM
CC(=NNC(=O)c1cc(-c2ccccc2)n(-c2ccc(S(N)(=O)=O)cc2)n1)c1ccc(Br)cc1 | PTGS1 | enzyme activity, inhibitor | 3.14 µM
CN(C)c1ccc(C(=O)NCc2cc(O)c(O)c(Br)c2)cc1 | rep main protease | enzyme activity, inhibitor, FRET | 7.61 µM
NS(=O)(=O)c1ccc(-n2nc(C(=O)NN3C(=O)c4ccccc4C3=O)cc2-c2ccccc2)cc1 | PTGS1 | enzyme activity, inhibitor | 6.72 µM
Cn1c(C(=O)NCc2cc(O)c(O)c(Br)c2)cc2ccccc21 | rep papain-like protease | enzyme activity, inhibitor, FRET | 8.08 µM
O=C(Nc1ccc(-c2ccccc2)cc1)c1cnn(-c2ccc([N+](=O)[O-])cc2)c1C(F)(F)F | PTGS1 | enzyme activity, inhibitor | 5.91 µM
NC(=O)c1nnn(Cc2cc(Cl)c(C(=O)c3ccc(Cl)cc3)c(Cl)c2)c1N | D(1A) dopamine receptor (DRD1, Homo sapiens, UniProt P21728) | cAMP, antagonist | 7.98 µM
N=C(N)c1ccc2nc(-c3cc(CC(=O)N[C@@H](CC(=O)O)C(=O)O)cc(-c4cc(S(N)(=O)=O)ccc4O)c3O)[nH]c2c1 | Coagulation factor VII (F7, Homo sapiens, UniProt P08709) | enzyme activity, inhibitor | 0.035 µM
CC#CC(=O)N[C@H]1CCCN(c2c(F)cc(C(N)=O)c3[nH]c(C)c(C)c23)C1 | MAP2K2 | enzyme activity, inhibitor | > 5 µM
O=C(NCc1cc(O)c(O)c(Br)c1)c1ccc(Cl)c(F)c1 | rep papain-like protease | enzyme activity, inhibitor, FRET | 7.22 µM
COc1ccc(C=NNC(=O)c2cc(-c3ccccc3)n(-c3ccc(S(N)(=O)=O)cc3)n2)cc1OC | PTGS1 | enzyme activity, inhibitor | 9.78 µM
O=C(COC(=O)c1ccccc1Nc1cccc(C(F)(F)F)c1)Nc1ccc(F)cc1 | PTGS1 | enzyme activity, inhibitor | 151 µM
O=C1NC(=O)c2c1c(-c1ccccc1Cl)cc1[nH]c3ccc(O)cc3c21 | Serine/threonine-protein kinase WNK3 (WNK3, Homo sapiens, UniProt Q9BYP7) | enzyme activity, inhibitor | 1.49 µM
NC(N)=S | Urease (Canavalia ensiformis, UniProt P07374) | enzyme activity, inhibitor | 23.8 µM
COc1ccc(N2CCN(Cc3cn4c(-c5ccc(Br)cc5)nnc4s3)CC2)cc1 | Aifm2 (Mus musculus, UniProt Q8BUE4, L360F) | enzyme activity, inhibitor, absorbance | ~0.518 µM
O=C(NCc1cc(O)c(O)c(Br)c1)c1cccc(C(F)(F)F)c1 | rep papain-like protease | enzyme activity, inhibitor, FRET | 1.95 µM
COc1nc2ccc(Br)cc2cc1[C@@H](c1ccccc1)[C@@](O)(CCN(C)C)c1cccc2ccccc12 | ALDH3A1 | enzyme activity, inhibitor, fluorescence | < 10 µM
CCC(C(=O)NCc1cc(O)c(O)c(Br)c1)c1ccccc1 (stereo not shown) | rep papain-like protease | enzyme activity, inhibitor, FRET | 10.6 µM
CC(=NNC(=O)c1cc(-c2ccccc2)n(-c2ccc(S(N)(=O)=O)cc2)n1)c1ccc(C)cc1 | PTGS1 | enzyme activity, inhibitor | 3.32 µM
Nc1nc2c(s1)C(c1ccccc1Cl)CC(=O)N2 (stereo not shown) | ALDH3A1 | enzyme activity, inhibitor, fluorescence | < 10 µM
NS(=O)(=O)c1ccc(-n2nc(C(=O)NN=Cc3ccccc3O)cc2-c2ccccc2)cc1 | PTGS1 | enzyme activity, inhibitor | 3.91 µM
CC(=O)Oc1cccc(C(=O)NCc2cc(O)c(O)c(Br)c2)c1C | rep main protease | enzyme activity, inhibitor, FRET | 7.35 µM
COc1cccc(CNc2nc(NC3CCN(Cc4ccccc4)CC3)c3nc[nH]c3n2)c1 | IPMK | enzyme activity, inhibitor | 2 µM
O=C(NCc1cc(O)c(O)c(Br)c1)c1ccccc1 | rep papain-like protease | enzyme activity, inhibitor, FRET | 12.7 µM
COCCNc1nc(NCc2cccc(-c3ccc(OC)cc3)c2)nc2[nH]cnc12 | IPMK | enzyme activity, inhibitor | 38 µM
